# Test results from ChEMBL document CHEMBL1152300, “Ligand specificity of constitutive androstane receptor as probed by induced-fit docking and mutagenesis” (J Med Chem, 2008).
# How the values were obtained:
# [1] = biological target: T1, Nuclear receptor subfamily 1 group I member 3 (Mus musculus, UniProt O35627, F171L); assay: Activation of mouse CAR F171L mutant expressed in HEK293 cells at 10 uM by mammalian one-hybrid assay; assay type: cell-based; conditions: read-out: Activity
# Procedure, shortened: (§1)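 GAL4-DBD fused to mouse CAR LBD (residues 118-358), wild-type or point mutant, cotransfected with UASx4-tk-luc reporter and pCMVβ into HEK293 cells. Cells were exposed to final 1 µM, 2 µM or 10 µM test chemical, or 0.1% v/v DMSO, for 24 h after transfection. Luciferase was normalized to β-galactosidase and set against empty GAL4 vector (=1.0). Mean ± standard deviation, three independent experiments.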
# [2] = biological target: T2, Nuclear receptor subfamily 1 group I member 3 (Mus musculus, UniProt O35627, H213A); assay: Effect on nuclear co-repressor receptor binding to mouse CAR H213A mutant […] at 1 uM by yeast two-hybrid assay; assay type: cell-based; conditions: read-out: Activity
# Procedure, shortened: (§2)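 Yeast expressing wild-type or mutant mouse CAR LBD plus NCoR, selected on SD plates lacking leucine and tryptophan. Pooled colonies treated with DMSO or compound for 3.5 h. β-Galactosidase activity normalized to cell density. Reference is 10 µM androstenol (=100). Mean ± SD of two independent determinations, each in triplicate.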
# [3] = biological target: Nuclear receptor subfamily 1 group I member 3 (Mus musculus, UniProt O35627, T350M); assay: Effect on nuclear co-repressor receptor binding to mouse CAR T350M mutant […] at 1 uM by yeast two-hybrid assay; assay type: cell-based; conditions: read-out: Activity; procedure, shortened: as §2
# [4] = biological target: T1, Nuclear receptor subfamily 1 group I member 3; assay: Effect on nuclear co-repressor receptor binding to mouse CAR F171L mutant […] at 1 uM by yeast two-hybrid assay; assay type: cell-based; conditions: read-out: Activity; procedure, shortened: as §2
# [5] = biological target: T3, Nuclear receptor subfamily 1 group I member 3 (Mus musculus, UniProt O35627, L253F); assay: Effect on nuclear co-repressor receptor binding to mouse CAR L253F mutant […] at 1 uM by yeast two-hybrid assay; assay type: cell-based; conditions: read-out: Activity; procedure, shortened: as §2
# [6] = biological target: T1, Nuclear receptor subfamily 1 group I member 3; assay: Effect on steroid receptor co-activator 1 binding to mouse CAR F171L mutant […] at 1 uM by yeast two-hybrid assay; assay type: cell-based; conditions: read-out: Activity
# Procedure, shortened: as §2, with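 “SRC-1,” for “NCoR,”, “wild-type CAR + SRC-1 with DMSO” for “10 µM androstenol”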
# [7] = biological target: Nuclear receptor subfamily 1 group I member 3 (Mus musculus, UniProt O35627, L353A); assay: Decrease in mouse CAR L353A mutant activation expressed in HEK293 cells at 1 uM by mammalian one-hybrid assay; assay type: cell-based; conditions: read-out: Activity
# Procedure, shortened: (§3)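 GAL4 DBD fused to mouse CAR LBD (residues 118-358), wild type or point mutant, cotransfected with UASx4-tk-luc reporter and pCMVβ into HEK293 cells. Cells cultured with DMSO (0.1% v/v) or compound (final 1, 2 or 10 µM). Lysed 24 h post-transfection. Luciferase normalized to β-galactosidase, expressed relative to empty GAL4 vector (=1.0). Mean ± SD, three independent experiments.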
# [8] = biological target: T4, Nuclear receptor subfamily 1 group I member 3 (Mus musculus, UniProt O35627, I252L); assay: Effect on nuclear co-repressor receptor binding to mouse CAR I252L mutant […] at 1 uM by yeast two-hybrid assay; assay type: cell-based; conditions: read-out: Activity; procedure, shortened: as §2
# [9] = biological target: Nuclear receptor subfamily 1 group I member 3 (Mus musculus, UniProt O35627, L212A); assay: Decrease in mouse CAR L212A mutant activation expressed in HEK293 cells at 10 uM by mammalian one-hybrid assay; assay type: cell-based; conditions: read-out: Activity; procedure, shortened: as §3
# [10] = biological target: T5, Nuclear receptor subfamily 1 group I member 3 (Mus musculus, UniProt O35627); assay: Increase in nuclear co-repressor receptor binding to wild type mouse CAR expressed in HEK293 cells at 10 uM by yeast two-hybrid assay; conditions: hek293, 10 µM
# T5 sequence (O35627 whole entry): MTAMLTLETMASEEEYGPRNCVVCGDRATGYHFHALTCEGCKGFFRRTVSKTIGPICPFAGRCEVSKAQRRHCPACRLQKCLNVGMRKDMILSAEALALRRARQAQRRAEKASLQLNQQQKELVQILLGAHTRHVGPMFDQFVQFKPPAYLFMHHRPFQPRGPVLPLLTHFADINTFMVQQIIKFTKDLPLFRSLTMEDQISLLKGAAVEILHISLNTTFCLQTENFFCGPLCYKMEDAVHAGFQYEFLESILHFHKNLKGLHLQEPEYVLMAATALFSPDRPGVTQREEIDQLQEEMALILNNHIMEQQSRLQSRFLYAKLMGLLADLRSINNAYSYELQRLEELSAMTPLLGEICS
# [11] = biological target: T6, Nuclear receptor subfamily 1 group I member 3 (Mus musculus, UniProt O35627, S251L); assay: Activation of mouse CAR S251L mutant expressed in HEK293 cells at 10 uM by mammalian one-hybrid assay; assay type: cell-based; conditions: hek293, 10 µM; procedure, shortened: as §3
# [12] = biological target: T3, Nuclear receptor subfamily 1 group I member 3; assay: Decrease in steroid receptor coactivator 1 binding to mouse CAR L253F mutant […] at 2 uM by yeast two-hybrid assay; assay type: cell-based; conditions: read-out: Activity
# Procedure, shortened: (§4)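 Yeast two-hybrid: yeast expressing wild-type or mutant mouse CAR LBD plus SRC-1 or NCoR, selected on SD medium lacking Leu and Trp. Pooled colonies treated with DMSO or test chemical for 3.5 h. β-Galactosidase normalized to cell density. SRC-1 reference: wild-type + DMSO = 100. NCoR reference: 10 µM androstenol = 100. Mean ± SD, two independent determinations, each in triplicate.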
# [13] = biological target: Nuclear receptor subfamily 1 group I member 3 (Mus musculus, UniProt O35627, T350A); assay: Decrease in mouse CAR T350A mutant activation expressed in HEK293 cells at 2 uM by mammalian one-hybrid assay; assay type: cell-based; conditions: read-out: Activity; procedure, shortened: as §1
# [14] = biological target: T6, Nuclear receptor subfamily 1 group I member 3; assay: Decrease in steroid receptor coactivator 1 binding to mouse CAR S251L mutant […] at 2 uM by yeast two-hybrid assay; assay type: cell-based; conditions: read-out: Activity; procedure, shortened: as §4
# [15] = biological target: T7, Nuclear receptor subfamily 1 group I member 3 (Mus musculus, UniProt O35627, F171A); assay: Effect on steroid receptor co-activator 1 binding to mouse CAR F171A mutant […] at 2 uM by yeast two-hybrid assay; assay type: cell-based; conditions: read-out: Activity; procedure, shortened: as §4
# [16] = biological target: T7, Nuclear receptor subfamily 1 group I member 3; assay: Activation of mouse CAR F171A mutant expressed in HEK293 cells at 2 uM by mammalian one-hybrid assay; assay type: cell-based; conditions: hek293, 2 µM; procedure, shortened: as §1
# [17] = biological target: T4, Nuclear receptor subfamily 1 group I member 3; assay: Activation of mouse CAR I252L mutant expressed in HEK293 cells at 2 uM by mammalian one-hybrid assay; assay type: cell-based; conditions: hek293, 2 µM; procedure, shortened: as §1
# [18] = biological target: T2, Nuclear receptor subfamily 1 group I member 3; assay: Effect on steroid receptor co-activator 1 binding to mouse CAR H213A mutant […] at 2 uM by yeast two-hybrid assay; assay type: cell-based; conditions: read-out: Activity; procedure, shortened: as §4
# [19] = biological target: T8, Nuclear receptor subfamily 1 group I member 3 (Mus musculus, UniProt O35627, Y336A); assay: Decrease in steroid receptor coactivator 1 binding to mouse CAR Y336A mutant […] at 2 uM by yeast two-hybrid assay; assay type: cell-based; conditions: read-out: Activity; procedure, shortened: as §4
# [20] = biological target: T8, Nuclear receptor subfamily 1 group I member 3; assay: Decrease in nuclear co-repressor receptor binding to mouse CAR Y336A mutant […] at 2 uM by yeast two-hybrid assay; assay type: cell-based; conditions: read-out: Activity; procedure, shortened: as §4
# T1 sequence (O35627 whole entry F171L, the tested form may be a part): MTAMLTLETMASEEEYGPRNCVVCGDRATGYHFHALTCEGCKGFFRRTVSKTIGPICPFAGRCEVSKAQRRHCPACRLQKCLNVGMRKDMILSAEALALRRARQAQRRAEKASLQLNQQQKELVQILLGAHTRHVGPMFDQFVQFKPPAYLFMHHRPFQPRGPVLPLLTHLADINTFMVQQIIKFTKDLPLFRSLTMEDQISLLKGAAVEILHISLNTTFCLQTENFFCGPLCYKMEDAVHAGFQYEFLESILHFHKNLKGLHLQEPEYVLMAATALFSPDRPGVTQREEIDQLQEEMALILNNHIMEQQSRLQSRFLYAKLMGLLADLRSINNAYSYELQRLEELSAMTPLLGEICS
# T2 sequence (O35627 whole entry H213A, the tested form may be a part): as the sequence (O35627 whole entry F171L, the tested form may be a part) above, with L171F, H213A counted along it
# T6 sequence (O35627 whole entry S251L): as the sequence (O35627 whole entry F171L, the tested form may be a part) above, with L171F, S251L counted along it
# T3 sequence (O35627 whole entry L253F): as the sequence (O35627 whole entry F171L, the tested form may be a part) above, with L171F, L253F counted along it
# T7 sequence (O35627 whole entry F171A): as the sequence (O35627 whole entry F171L, the tested form may be a part) above, with L171A counted along it
# T8 sequence (O35627 whole entry Y336A): as the sequence (O35627 whole entry F171L, the tested form may be a part) above, with L171F, Y336A counted along it
# T4 sequence (O35627 whole entry I252L): as the sequence (O35627 whole entry F171L, the tested form may be a part) above, with L171F, I252L counted along it
# Chain of Nuclear receptor subfamily 1 group I member 3 (Mus musculus, UniProt O35627, T350M) (O35627 whole entry T350M): as the sequence (O35627 whole entry F171L, the tested form may be a part) above, with L171F, T350M counted along it
# Chain of Nuclear receptor subfamily 1 group I member 3 (Mus musculus, UniProt O35627, T350A) (O35627 whole entry T350A): as the sequence (O35627 whole entry F171L, the tested form may be a part) above, with L171F, T350A counted along it
# Chain of Nuclear receptor subfamily 1 group I member 3 (Mus musculus, UniProt O35627, L212A) (O35627 whole entry L212A): as the sequence (O35627 whole entry F171L, the tested form may be a part) above, with L171F, L212A counted along it
# Chain of Nuclear receptor subfamily 1 group I member 3 (Mus musculus, UniProt O35627, L353A) (O35627 whole entry L353A, the tested form may be a part): as the sequence (O35627 whole entry F171L, the tested form may be a part) above, with L171F, L353A counted along it
smiles,measurement,setting,value
COc1ccc(C(=O)CCCc2ccccc2)cc1,activity at 10 µM,[1],< 50%
Clc1cnc(Oc2ccc(Oc3ncc(Cl)cc3Cl)cc2)c(Cl)c1,activity at 1 µM,[2],< 50%
same,activity at 1 µM,[3],< 50%
same,activity at 1 µM,[4],< 50%
same,activity at 1 µM,[5],< 50%
same,activity at 1 µM,[6],< 50%
same,inhibition at 1 µM,[7],50%
same,activity at 1 µM,[8],< 50%
C[C@]12CC[C@@H](O)C[C@@H]1CC[C@@H]1[C@@H]2CC[C@]2(C)C=CC[C@@H]12 [ANDROSTENOL],inhibition at 10 µM,[9],50%
same,FC,[10],49
same,Activity,[11],< 50%
Clc1ccccc1C(c1ccccc1)(c1ccccc1)n1ccnc1 [CLOTRIMAZOLE],inhibition at 2 µM,[12],≥ 50%
same,inhibition at 2 µM,[13],< 50%
same,inhibition at 2 µM,[14],≥ 50%
same,activity at 2 µM,[15],< 50%
same,Activity,[16],> 100%
same,Activity,[17],50%
same,activity at 2 µM,[18],< 50%
same,inhibition at 2 µM,[19],≥ 50%
same,inhibition at 2 µM,[20],≥ 50%
